Source: PubChem
NTR1 ag – NTR1 (human) agonism. P30989. activation, % at 20 µM. hit rate 0.17% among 330,000. NTR1-U2OS beta-arrestin-GFP spot imaging, agonist mode;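 active means activation at or above 40% of the spot to cytoplasm intensity ratio, with at least 20 cells analyzed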;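 further: 0% = DMSO without peptide and 100% = 100 nM NTR1 peptide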
SR-BI DiI inh – mouse SR-BI HDL lipid transfer inhibition | Q61009 | ldlA[mSR-BI] CHO cells, DiI-HDL uptake fluorescence, 3 h | inhibition, % at 12.5 µM | hit rate 0.96% among 320,000;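 active means mean replicate inhibition of at least 70% and a set share of replicates each scoring 70 or more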;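 further: 0% = median of neutral control wells and 100% = median of positive control wells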
Target sequence (Q61009 whole entry, looked up): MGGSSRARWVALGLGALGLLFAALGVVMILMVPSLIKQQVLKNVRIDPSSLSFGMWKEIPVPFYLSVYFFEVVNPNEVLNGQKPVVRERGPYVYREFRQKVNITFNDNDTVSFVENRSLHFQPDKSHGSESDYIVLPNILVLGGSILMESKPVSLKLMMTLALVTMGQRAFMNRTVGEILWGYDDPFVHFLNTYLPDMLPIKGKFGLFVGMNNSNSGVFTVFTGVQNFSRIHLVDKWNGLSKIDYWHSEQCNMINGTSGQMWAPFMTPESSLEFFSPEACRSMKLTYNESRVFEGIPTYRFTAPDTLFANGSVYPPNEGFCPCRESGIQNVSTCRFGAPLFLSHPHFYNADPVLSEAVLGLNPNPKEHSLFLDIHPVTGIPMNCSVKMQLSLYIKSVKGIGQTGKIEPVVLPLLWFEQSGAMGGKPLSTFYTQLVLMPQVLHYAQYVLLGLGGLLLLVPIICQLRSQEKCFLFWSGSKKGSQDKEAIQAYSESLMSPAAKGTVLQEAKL
Vif inh – inhibitors of HIV Vif; hit rate 0.35% among 340,000; inhibition, % at 7.49 µM; AID 602346; HEK293T cells, Vif self-association by quenched fluorescence, imaging, 24 h; in the data active means inhibition above about 50%, passing the limit was not always enough
CaV13 ICDI inh – Primary screen for inhibitors of IQ motif and Ca2+-dependent inactivation inhibitor domain binding in CACNA1D, Förster resonance energy transfer in living cells, …. HEK cells, CFP/YFP FRET ICDI-IQ, plate reader, 10 min; percent FRET-ratio fall versus neutral wells. inhibition, % at 12.3 µM. hit rate 0.098% among 340,000. AID 743397;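 active means mean replicate inhibition of at least 30% and at least 1% of replicates passing that level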;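 further: 0% = median of the neutral control wells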
SR-BI DiI-HDL act – SR-BI HDL lipid transfer activation; hit rate 0.096% among 320,000; CHO ldlA[mSR-BI] cells, DiI-HDL uptake fluorescence, 3 h; 100 = double the neutral-control signal; AID 504775; activation, % at 12.5 µM;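 active means mean replicate activation of at least 60% and every replicate at or above 60%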;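 further: 0% = median plate neutral-control signal and 100% = twice that signal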
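Assay system: CHO ldlA[mSR-BI] cells, LDL receptor-null, SR-BI overexpressing; medium: Ham's F12 with 0.5% BSA, HEPES 25 mM, pH 7.4; also added: DiI-HDL 10 µg/mL; timing: 3 h uptake period with compound, 37 °C; signal: DiI fluorescence, bottom read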
V-ATPase pH – alters yeast V-ATPase proton transport; S. cerevisiae, pHLuorin cytosolic pH fluorescence; response, % at 10 µM; hit rate 0.37% among 350,000; AID 504577; in the data active means response mostly above about 7.3%, no sharp cut-off; inactive means mostly below about 5.4%; further: actives read high
Active calls of the source: *; / = not tested or not shown; + = active, no number. Most compounds without a hit are left out; they make up all but 1.7% or so of the library.

SMILES	NTR1 ag	SR-BI DiI inh	Vif inh	CaV13 ICDI inh	SR-BI DiI-HDL act	V-ATPase pH
CCCN(CCC)c1nc(N)nc(-c2cc(Cl)ccc2OC)n1	6	82*	6	-7	-82	-1
CCc1ccc(NC(=O)CCn2ccnc2C)cc1	-2	-5	3	-5	5	-2
CC(C)=CC(=O)OCc1csc(CC(=O)Nc2ccccc2C)n1	0	-5	/	-3	5	-2
CCCN(CCO)C1CCN(CCc2ccccc2)CC1	1	19	2	-21	-19	4
COc1cc(Br)cc(/C=C/c2ccc3cccc(O)c3n2)c1O	13	91*	10	-19	-91	-4
Cc1nn(-c2ccccc2)c(N2CCCC2)c1/C=N/NC(=O)c1cccc(S(=O)(=O)Nc2ccc(Cl)cc2)c1	9	77*	-4	-5	-77	-3
CC(=O)NC(Cc1ccccc1F)C(=O)NC1CCN(C(=O)c2cnccn2)CC1 (stereo not given)	2	-40	55*	-8	40	7
O=C(O)c1sccc1Oc1ccc(NS(=O)(=O)c2ccccc2)cc1	0	-13	2	-19	13	-4
COC(=O)N/N=C/c1ccc(Oc2ccccc2)cc1	1	-35	-7	5	35	-1
CC(=O)c1c(C)[nH]c(C(=O)Nc2cccc(S(=O)(=O)N3CCCC3)c2)c1C	2	74*	0	-16	-74	-3
COc1ccc(/C=N/Nc2cc(C)nc3ccc(Br)cc23)cc1	1	64	-4	-7	-64	0
CC(C)COC(=O)C(C#N)c1nc2ccccc2nc1N1CCN(Cc2ccccc2)CC1 (stereo not given)	3	19	9	-4	-19	0
CC[C@@H](C(=O)[C@@H](C)[C@@H](O)[C@H](C)[C@@H]1O[C@@H]([C@@H](CC)C(=O)O)CC[C@@H]1C)[C@H]1O[C@]2(C=C[C@@H](O)[C@]3(CC[C@@](C)([C@H]4CC[C@](O)(CC)[C@H](C)O4)O3)O2)[C@H](C)C[C@@H]1C	/	-18	-15	-5	18	-3
C[C@H]1CN([C@@H](C)CO)C(=O)Cc2cc(NC(=O)CCC(F)(F)F)ccc2O[C@H]1CN(C)Cc1ccc(-c2ccccc2)cc1	9	-154	-7	-4	154*	-5
Cc1nn(Cc2cccc(F)c2)c(C)c1NC(=O)c1c(Cl)cnn1C	2	-17	5	-6	17	1
CCc1cc2c(=O)c(-c3ccc4c(c3)OCO4)coc2c(CN(C)C)c1O	2	79*	-3	-12	-79	-3
O=C(C[n+]1cccc2ccccc21)c1ccc(Br)cc1	-2	-8	93*	-29	8	1
COc1cc(COc2ccc(S(=O)(=O)N3CCOCC3)cc2[N+](=O)[O-])ccc1OC(F)F	/	25	57*	-3	-25	-4
COC(=O)COc1cc(Br)c(/C=C2/SC(=O)N(CC(=O)N3CCCC3)C2=O)cc1OC	9	82*	1	-3	-82	3
COc1ccc(OC)c(NC(=O)Cc2csc(NC(=O)Nc3ccccc3OC)n2)c1	9	76*	2	/	-76	2
CCOc1ccc(C(=O)Nc2ccc(N3CCCC3)cc2)cc1	3	77*	12	/	-77	4
COc1cc(-c2ccc3oc(-c4ccsc4)cc(=O)c3c2)cc(OC)c1OC	7	73*	-2	-10	-73	2
CCOc1ccccc1/C=N/NC(=O)c1cc(C(C)C)[nH]n1	-2	73*	0	-3	-73	0
COc1cc(OC)c(OC)cc1/C=N/N(C)c1ccccc1	7	81*	14	-5	-81	-4
CC(OC(=O)/C=C/c1ccccc1)C(=O)N1CCc2ccccc21 (stereo not given)	6	-22	-3	-4	22	-3
SMILES	NTR1 ag	SR-BI DiI inh	Vif inh	CaV13 ICDI inh	SR-BI DiI-HDL act	V-ATPase pH
COc1ccccc1NC(=O)Nc1nc(CC(=O)NCc2ccc(F)cc2)cs1	1	72*	/	-6	-72	-2
CCN1/C(=C/c2sc(-c3ccccc3C)c[n+]2C)Sc2ccccc21	/	51	-16	+	-51	-4
CCCCCCCCN1C(=O)[C@@H](CC(=O)N2CCN(C(=O)C3CC3)CC2)C[C@@]2(C(=O)OC)C1=C[C@H](C(C)(C)C)O[C@@H]2C	/	/	/	-8	/	/
COc1cccc2c1NC(C(=O)O)C1CC=CC21 (stereo not given)	4	-47	0	/	47	1
CCOc1ccc2c(C)c(C(=O)O)oc2c1OCC	1	-17	55*	-4	17	8
O=C(CN1c2cccc3cccc(c23)S1(=O)=O)N1CCN(c2ccccc2)CC1	0	-5	-4	-5	5	8
COc1ccc(Cc2c(-c3ccc(F)cc3)nc3c4ccccc4ccn23)c(C)c1	/	/	/	-8	/	/
F[B-](F)(F)c1cc2ccccc2s1	/	-36	-3	-5	36	2
Cc1cc(C(=O)N/N=C/c2cc([N+](=O)[O-])ccc2O)c2ccccc2n1	2	118*	11	-10	-118	2
Cc1ccc(-c2nc3c(C)cc(Br)cn3c2Cc2ccccc2C(F)(F)F)cc1	/	/	/	-7	/	/
COc1ccc(-c2nn(C)c(=O)c3ccccc23)cc1NC(=O)COc1ccc(C)cc1	9	92*	-17	-5	-92	-4
CCn1c(CC(=O)Nc2ccccc2F)nnc1SCC(=O)Nc1nnc(C)s1	-2	/	28	-3	/	11
Cc1cc(C)nc(Nc2ccc(O)cc2)n1	1	4	/	-4	-4	-2
COc1cccc(C(=O)NCCS(=O)(=O)N2CCN(C(=O)c3ccco3)CC2)c1	2	-22	1	-6	22	0
COc1ccc(CCC(=O)Nc2cc([N+](=O)[O-])ccc2OC)cc1	3	74*	/	-4	-74	0
O=c1[nH]c2cc3c(cc2cc1CN(CCO)S(=O)(=O)c1ccccc1)OCCO3	2	-29	2	-3	29	-2
O=C(Nc1ccc(-c2ccc(N3CCCCC3)nn2)cc1)c1ccco1	-1	38	-6	-2	-38	2
Cc1sc2ncnc(N3CCC(C(=O)NNC(=O)COc4ccc(Br)cc4)CC3)c2c1C	14	81*	-3	-15	-81	-1
COc1ccccc1Cc1c(-c2ccc(C#N)cc2)nc2ccc(C)cn12	/	/	/	-5	/	/
N#Cc1ccccc1S(=O)(=O)N1CCN(CC(O)c2ccccc2)CC1 (stereo not given)	-2	-6	-11	9	6	3
Cc1nn(-c2ccccc2)c(C)c1/C=N/NC(=O)CSc1nnc(SCc2cccc3ccccc23)s1	0	73*	-10	-3	-73	1
